Measurements taken from ChEMBL document CHEMBL1817573, “Synthesis, structure elucidation, determination of the lipophilicity and identification of antitumour activities in vitro of novel 3-(2-furanyl)-8-aryl-7,8-dihydroimidazo[2,1-c][1,2,4]triazin-4(6H)-ones with a low cytotoxicity towards normal human skin fibroblast cells” (Bioorg Med Chem, 2011).
Each block holds one compound with its values, some of them ahead of it.

How the values were obtained:
[1] = Growth inhibition of human HSF cells at 50 ug/ml after 72 hrs by spectrophotometric analysis; assay type: cell-based; settings: read-out: GI
Method in brief: (§1)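 Normal primary human skin fibroblasts (HSF), HeLa (ECACC 93021013) and T47D (ECACC 85102201) were each seeded at 10⁴ cells/mL. Compounds were predissolved in DMSO and tested at a single 50 µg/mL (about 0.14–0.18 mM). Cultures were incubated at 37 °C, 5% CO₂, 90% humidity for 24, 48 or 72 h, and percent growth inhibition was read spectrophotometrically.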

[2] = Growth inhibition of human HSF cells at 50 ug/ml after 48 hrs by spectrophotometric analysis; assay type: cell-based; settings: read-out: GI; method in brief: as §1
HeLa [3] = assay: Growth inhibition of human HeLa cells at 50 ug/ml after 48 hrs by spectrophotometric analysis; assay type: functional; settings: read-out: GI; method in brief: as §1
[4] = Growth inhibition of human HSF cells at 50 ug/ml after 24 hrs by spectrophotometric analysis; assay type: cell-based; settings: read-out: GI; method in brief: as §1
[5] = Lipophilicity, log Kw of the compound in methanol-water mixture by RP-HPLC; assay type: physicochemical
Method in brief: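 Isocratic RP-HPLC on a C18 column (150 × 4.6 mm, 5 µm) at 22 °C, 1 mL/min, DAD detection. Mobile phases were methanol (30–80%), 20% acetate buffer pH 3.5 (0.2 M acetate, pH measured in aqueous solution) and 0.01 M/L octane-1-sulfonic acid sodium salt. log kw was extrapolated with the Snyder–Soczewiński equation.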

HeLa [6] = assay: Growth inhibition of human HeLa cells at 50 ug/ml after 72 hrs by spectrophotometric analysis; assay type: functional; settings: read-out: GI; method in brief: as §1
T47D [7] = assay: Growth inhibition of human T47D cells at 50 ug/ml after 72 hrs by spectrophotometric analysis; assay type: functional; settings: read-out: GI; method in brief: as §1
HeLa [8] = assay: Growth inhibition of human HeLa cells at 50 ug/ml after 24 hrs by spectrophotometric analysis; assay type: functional; settings: read-out: GI; method in brief: as §1
T47D [9] = assay: Growth inhibition of human T47D cells at 50 ug/ml after 48 hrs by spectrophotometric analysis; assay type: functional; settings: read-out: GI; method in brief: as §1
T47D [10] = assay: Growth inhibition of human T47D cells at 50 ug/ml after 24 hrs by spectrophotometric analysis; assay type: functional; settings: read-out: GI; method in brief: as §1
T47D [11] = assay: Antitumor activity against human T47D cells after 24 hrs by spectrophotometric analysis; assay type: functional, cell-based
Method in brief: (§2)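 Cancer lines were HeLa (ECACC 93021013, cervix epitheloid carcinoma) and T47D (ECACC 85102201, breast carcinoma). Cells were seeded at 10⁴ cells/mL, treated with compounds dissolved in DMSO, and incubated at 37 °C, 5% CO₂, 90% humidity for 24, 48 or 72 h. Read-out was the BrdU assay, and IC50 was calculated from dose–response curves.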

HeLa [12] = assay: Antitumor activity against human HeLa cells after 24 hrs by spectrophotometric analysis; assay type: functional, cell-based; method in brief: as §2
T47D [13] = assay: Antitumor activity against human T47D cells after 72 hrs by spectrophotometric analysis; assay type: functional, cell-based; method in brief: as §2
HeLa [14] = assay: Antitumor activity against human HeLa cells after 72 hrs by spectrophotometric analysis; assay type: functional, cell-based; method in brief: as §2
T47D [15] = assay: Antitumor activity against human T47D cells after 48 hrs by spectrophotometric analysis; assay type: functional, cell-based; method in brief: as §2
HeLa [16] = assay: Antitumor activity against human HeLa cells after 48 hrs by spectrophotometric analysis; assay type: functional, cell-based; method in brief: as §2

- logKw [5]: 4.01
Structure (SMILES): O=c1c(-c2ccco2)nnc2n1CCN2c1ccc(Cl)c(Cl)c1
- inhibition at 72 h, 50 ug/ml [1]: 80%
- inhibition at 48 h, 50 ug/ml [2]: 50%
- inhibition of growth at 50 µg/mL (HeLa [3]): 50%
- inhibition at 24 h, 50 ug/ml [4]: 0%
- inhibition of growth at 50 µg/mL (HeLa [6]): 95%
- inhibition of growth at 50 µg/mL (T47D [7]): 40%
- inhibition of growth at 50 µg/mL (HeLa [8]): 50%
- inhibition of growth at 50 µg/mL (T47D [9]): 20%
- inhibition of growth at 50 µg/mL (T47D [10]): 10%

- logKw [5]: 3.45
Structure (SMILES): O=c1c(-c2ccco2)nnc2n1CCN2c1cccc(Cl)c1
- inhibition at 72 h, 50 ug/ml [1]: 75%
- inhibition at 48 h, 50 ug/ml [2]: 60%
- inhibition of growth at 50 µg/mL (HeLa [3]): 80%
- inhibition at 24 h, 50 ug/ml [4]: 25%
- inhibition of growth at 50 µg/mL (HeLa [6]): 95%
- inhibition of growth at 50 µg/mL (T47D [7]): 80%
- inhibition of growth at 50 µg/mL (HeLa [8]): 80%
- inhibition of growth at 50 µg/mL (T47D [9]): 50%
- inhibition of growth at 50 µg/mL (T47D [10]): 20%

- IC50 (T47D [11]): 180 µM
- IC50 (HeLa [12]): 180 µM
- logKw [5]: 2.64
- IC50 (T47D [13]): 100 µM
- IC50 (HeLa [14]): 100 µM
- IC50 (T47D [15]): 110 µM
- IC50 (HeLa [16]): 130 µM
Structure (SMILES): O=c1c(-c2ccco2)nnc2n1CCN2c1ccccc1
- inhibition at 72 h, 50 ug/ml [1]: 60%
- inhibition at 48 h, 50 ug/ml [2]: 50%
- inhibition of growth at 50 µg/mL (HeLa [3]): 75%
- inhibition at 24 h, 50 ug/ml [4]: 50%
- inhibition of growth at 50 µg/mL (HeLa [6]): 100%
- inhibition of growth at 50 µg/mL (T47D [7]): 95%
- inhibition of growth at 50 µg/mL (HeLa [8]): 50%
- inhibition of growth at 50 µg/mL (T47D [9]): 85%
- inhibition of growth at 50 µg/mL (T47D [10]): 50%

- logKw [5]: 3
Structure (SMILES): Cc1cccc(N2CCn3c2nnc(-c2ccco2)c3=O)c1C
- inhibition at 72 h, 50 ug/ml [1]: 0%
- inhibition at 48 h, 50 ug/ml [2]: 0%
- inhibition of growth at 50 µg/mL (HeLa [3]): 75%
- inhibition at 24 h, 50 ug/ml [4]: 0%
- inhibition of growth at 50 µg/mL (HeLa [6]): 90%
- inhibition of growth at 50 µg/mL (T47D [7]): 25%
- inhibition of growth at 50 µg/mL (HeLa [8]): 60%
- inhibition of growth at 50 µg/mL (T47D [9]): 15%
- inhibition of growth at 50 µg/mL (T47D [10]): 0%

- logKw [5]: 2.97
Structure (SMILES): O=c1c(-c2ccco2)nnc2n1CCN2c1c(Cl)cccc1Cl
- inhibition at 72 h, 50 ug/ml [1]: 15%
- inhibition at 48 h, 50 ug/ml [2]: 15%
- inhibition of growth at 50 µg/mL (HeLa [3]): 80%
- inhibition at 24 h, 50 ug/ml [4]: 10%
- inhibition of growth at 50 µg/mL (HeLa [6]): 95%
- inhibition of growth at 50 µg/mL (T47D [7]): 25%
- inhibition of growth at 50 µg/mL (HeLa [8]): 80%
- inhibition of growth at 50 µg/mL (T47D [9]): 20%
- inhibition of growth at 50 µg/mL (T47D [10]): 10%

- logKw [5]: 3.27
Structure (SMILES): Cc1ccc(N2CCn3c2nnc(-c2ccco2)c3=O)cc1
- inhibition at 72 h, 50 ug/ml [1]: 50%
- inhibition at 48 h, 50 ug/ml [2]: 50%
- inhibition of growth at 50 µg/mL (HeLa [3]): 50%
- inhibition at 24 h, 50 ug/ml [4]: 30%
- inhibition of growth at 50 µg/mL (HeLa [6]): 80%
- inhibition of growth at 50 µg/mL (T47D [7]): 80%
- inhibition of growth at 50 µg/mL (HeLa [8]): 50%
- inhibition of growth at 50 µg/mL (T47D [9]): 60%
- inhibition of growth at 50 µg/mL (T47D [10]): 40%

- logKw [5]: 2.48
Structure (SMILES): Cc1ccccc1N1CCn2c1nnc(-c1ccco1)c2=O
- inhibition at 72 h, 50 ug/ml [1]: 0%
- inhibition at 48 h, 50 ug/ml [2]: 0%
- inhibition of growth at 50 µg/mL (HeLa [3]): 25%
- inhibition at 24 h, 50 ug/ml [4]: 0%
- inhibition of growth at 50 µg/mL (HeLa [6]): 50%
- inhibition of growth at 50 µg/mL (T47D [7]): 75%
- inhibition of growth at 50 µg/mL (HeLa [8]): 25%
- inhibition of growth at 50 µg/mL (T47D [9]): 50%
- inhibition of growth at 50 µg/mL (T47D [10]): 25%

- logKw [5]: 3.45
Structure (SMILES): O=c1c(-c2ccco2)nnc2n1CCN2c1ccc(Cl)cc1
- inhibition at 72 h, 50 ug/ml [1]: 90%
- inhibition at 48 h, 50 ug/ml [2]: 80%
- inhibition of growth at 50 µg/mL (HeLa [3]): 75%
- inhibition at 24 h, 50 ug/ml [4]: 50%
- inhibition of growth at 50 µg/mL (HeLa [6]): 90%
- inhibition of growth at 50 µg/mL (T47D [7]): 15%
- inhibition of growth at 50 µg/mL (HeLa [8]): 50%
- inhibition of growth at 50 µg/mL (T47D [9]): 15%
- inhibition of growth at 50 µg/mL (T47D [10]): 0%

- logKw [5]: 2.89
Structure (SMILES): COc1ccc(N2CCn3c2nnc(-c2ccco2)c3=O)cc1
- inhibition at 72 h, 50 ug/ml [1]: 60%
- inhibition at 48 h, 50 ug/ml [2]: 50%
- inhibition of growth at 50 µg/mL (HeLa [3]): 80%
- inhibition at 24 h, 50 ug/ml [4]: 10%
- inhibition of growth at 50 µg/mL (HeLa [6]): 95%
- inhibition of growth at 50 µg/mL (T47D [7]): 80%
- inhibition of growth at 50 µg/mL (HeLa [8]): 80%
- inhibition of growth at 50 µg/mL (T47D [9]): 70%
- inhibition of growth at 50 µg/mL (T47D [10]): 50%

- IC50 (T47D [11]): > 160 µM
- IC50 (HeLa [12]): 110 µM
- logKw [5]: 2.78
- IC50 (T47D [13]): > 160 µM
- IC50 (HeLa [14]): 90 µM
- IC50 (T47D [15]): > 160 µM
- IC50 (HeLa [16]): 110 µM
Structure (SMILES): O=c1c(-c2ccco2)nnc2n1CCN2c1ccccc1Cl
- inhibition at 72 h, 50 ug/ml [1]: 20%
- inhibition at 48 h, 50 ug/ml [2]: 20%
- inhibition of growth at 50 µg/mL (HeLa [3]): 80%
- inhibition at 24 h, 50 ug/ml [4]: 10%
- inhibition of growth at 50 µg/mL (HeLa [6]): 100%
- inhibition of growth at 50 µg/mL (T47D [7]): 25%
- inhibition of growth at 50 µg/mL (HeLa [8]): 80%
- inhibition of growth at 50 µg/mL (T47D [9]): 15%
- inhibition of growth at 50 µg/mL (T47D [10]): 5%

- logKw [5]: 2.54
Structure (SMILES): COc1ccccc1N1CCn2c1nnc(-c1ccco1)c2=O
- inhibition at 72 h, 50 ug/ml [1]: 5%
- inhibition at 48 h, 50 ug/ml [2]: 0%
- inhibition of growth at 50 µg/mL (HeLa [3]): 35%
- inhibition at 24 h, 50 ug/ml [4]: 0%
- inhibition of growth at 50 µg/mL (HeLa [6]): 80%
- inhibition of growth at 50 µg/mL (T47D [7]): 70%
- inhibition of growth at 50 µg/mL (HeLa [8]): 25%
- inhibition of growth at 50 µg/mL (T47D [9]): 30%
- inhibition of growth at 50 µg/mL (T47D [10]): 0%
